In ChEMBL document CHEMBL1127548, “N-benzylnaltrindoles as long-acting delta-opioid receptor antagonists” (J Med Chem, 1994):

Assays:
[1] = biological target: Opioid receptors; mu & delta (Homo sapiens) (UniProt P41143+P35372); test: Selectivity ratio is the ratio between delta and mu receptor; assay type: protein assay
Method in brief: (§1)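 Selectivity ratio is the DADLE IC50 ratio divided by the morphine (δ/μ) or ethylketazocine (δ/κ) IC50 ratio. These IC50 ratios come from smooth muscle with 100 nM antagonist, 15 min. A value of 1 was used wherever an IC50 ratio was <1.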

[2] = biological target: Mu-type opioid receptor (Cavia porcellus) (UniProt P97266); test: Antagonist potency using morphine at mu-opioid receptor in electrically stimulated guinea pig ileal longitudinal muscle (GPI); IC50 ratio; assay type: functional
Sequence of Mu-type opioid receptor (Cavia porcellus) (P97266 whole entry): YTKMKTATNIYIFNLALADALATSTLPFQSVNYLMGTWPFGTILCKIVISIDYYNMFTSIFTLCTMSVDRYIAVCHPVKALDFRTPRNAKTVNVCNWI
Method in brief: (§2)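 Electrically stimulated tissue: agonists were morphine (μ) and ethylketazocine (κ) in guinea pig ileal longitudinal muscle, and DADLE (δ) in mouse vas deferens. Antagonist at 100 nM was incubated 15 min. IC50 ratio is agonist IC50 with antagonist divided by control IC50 in the same preparation, n ≥ 3, ±SE.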

[3] = biological target: Opioid receptors; delta & kappa (Homo sapiens) (UniProt P41145+P41143); test: Selectivity ratio is the ratio between delta and kappa receptor; assay type: protein assay; method in brief: as §1
Sequence of Opioid receptors; delta & kappa (Homo sapiens) (P41143 whole entry, looked up): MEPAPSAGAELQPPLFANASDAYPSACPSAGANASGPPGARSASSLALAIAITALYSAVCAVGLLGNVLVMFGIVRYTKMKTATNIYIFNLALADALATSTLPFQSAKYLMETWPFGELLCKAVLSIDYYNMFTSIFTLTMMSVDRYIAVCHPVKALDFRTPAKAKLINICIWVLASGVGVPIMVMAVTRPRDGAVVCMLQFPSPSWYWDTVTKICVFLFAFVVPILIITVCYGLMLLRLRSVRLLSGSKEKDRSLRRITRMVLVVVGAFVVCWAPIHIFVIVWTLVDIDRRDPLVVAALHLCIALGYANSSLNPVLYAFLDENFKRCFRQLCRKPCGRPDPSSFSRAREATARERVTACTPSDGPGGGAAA
Sequence of Opioid receptors; delta & kappa (Homo sapiens) (P41145 whole entry, looked up): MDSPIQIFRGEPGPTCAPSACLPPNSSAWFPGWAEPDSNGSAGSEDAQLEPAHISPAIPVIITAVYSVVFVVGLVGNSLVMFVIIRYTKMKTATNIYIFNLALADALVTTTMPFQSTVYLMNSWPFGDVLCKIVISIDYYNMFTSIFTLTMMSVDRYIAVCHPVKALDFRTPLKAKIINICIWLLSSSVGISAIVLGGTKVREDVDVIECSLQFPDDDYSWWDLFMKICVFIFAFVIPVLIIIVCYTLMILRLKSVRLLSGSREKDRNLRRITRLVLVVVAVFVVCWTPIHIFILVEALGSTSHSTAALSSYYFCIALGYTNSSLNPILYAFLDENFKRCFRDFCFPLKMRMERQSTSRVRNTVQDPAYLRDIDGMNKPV

[4] = biological target: Kappa-type opioid receptor (Cavia porcellus) (UniProt P41144); test: Antagonist potency was determined using ethylketazocine at kappa-opioid receptor in electrically stimulated guinea pig ileal longitudinal muscle (GPI); IC50 ratio; assay type: functional; method in brief: as §2
Sequence of Kappa-type opioid receptor (Cavia porcellus) (P41144 whole entry): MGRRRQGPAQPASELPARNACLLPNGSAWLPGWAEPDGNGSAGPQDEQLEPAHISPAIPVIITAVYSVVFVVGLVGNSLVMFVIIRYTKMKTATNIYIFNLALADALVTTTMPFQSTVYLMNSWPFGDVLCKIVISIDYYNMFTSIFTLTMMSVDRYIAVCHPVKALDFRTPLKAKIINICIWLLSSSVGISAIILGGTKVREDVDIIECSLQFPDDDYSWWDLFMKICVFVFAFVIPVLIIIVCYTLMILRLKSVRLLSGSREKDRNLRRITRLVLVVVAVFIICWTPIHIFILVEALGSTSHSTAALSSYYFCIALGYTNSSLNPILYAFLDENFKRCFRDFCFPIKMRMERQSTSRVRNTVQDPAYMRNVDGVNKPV

[5] = biological target: Delta-type opioid receptor (Mus musculus) (UniProt P32300); test: Antagonist potency was determined using D-Ala2, D-Leu5 enkephalin28 (DADLE) at delta-opioid receptor in mouse vas deferens (MVD); IC50 ratio; assay type: functional; method in brief: as §2
Sequence of Delta-type opioid receptor (Mus musculus) (P32300 whole entry): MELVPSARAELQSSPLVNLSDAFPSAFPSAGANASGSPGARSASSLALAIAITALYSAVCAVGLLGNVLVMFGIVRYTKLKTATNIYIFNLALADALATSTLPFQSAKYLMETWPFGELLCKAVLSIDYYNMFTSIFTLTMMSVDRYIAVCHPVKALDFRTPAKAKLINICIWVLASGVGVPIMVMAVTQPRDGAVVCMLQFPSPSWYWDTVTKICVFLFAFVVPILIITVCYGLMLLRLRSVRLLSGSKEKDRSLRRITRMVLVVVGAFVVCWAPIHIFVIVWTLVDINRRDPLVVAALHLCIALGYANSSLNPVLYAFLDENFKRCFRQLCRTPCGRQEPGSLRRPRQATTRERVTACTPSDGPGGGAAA

[6] = biological target: Kappa-type opioid receptor (Mus musculus) (UniProt P33534); test: Antagonist potency was determined using U-50,488 in kappa-opioid receptor by icv administration in mouse after 24 hr; ED50 ratio; assay type: functional, organism-based
Sequence of Kappa-type opioid receptor (Mus musculus) (P33534 whole entry): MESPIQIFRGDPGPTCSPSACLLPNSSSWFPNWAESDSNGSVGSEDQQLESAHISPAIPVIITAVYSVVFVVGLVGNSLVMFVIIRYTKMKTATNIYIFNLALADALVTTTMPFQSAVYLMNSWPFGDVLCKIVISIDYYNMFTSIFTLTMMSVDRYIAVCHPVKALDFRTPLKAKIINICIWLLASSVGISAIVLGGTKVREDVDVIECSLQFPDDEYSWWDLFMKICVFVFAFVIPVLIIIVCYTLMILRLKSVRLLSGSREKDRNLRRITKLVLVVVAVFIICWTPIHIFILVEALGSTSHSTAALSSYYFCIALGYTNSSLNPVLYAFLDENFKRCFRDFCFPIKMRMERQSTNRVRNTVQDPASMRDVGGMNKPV
Method in brief: (§3)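 Mouse abdominal stretch antinociception assay. Antagonist was given icv at 5 nmol, with agonists tested 24 h later. DSLET and DPDPE were given icv; morphine and U50488 were given sc. ED50 ratio is agonist ED50 with antagonist divided by control ED50, with 95% confidence limits.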

[7] = biological target: Delta-type opioid receptor (Mus musculus) (UniProt P32300); test: Antagonist potency was determined using […] in delta2-opioid receptor by icv administration in mouse after 24 hr; ED50 ratio; assay type: functional, organism-based; method in brief: as §3
[8] = biological target: Mu-type opioid receptor (Mus musculus) (UniProt P42866); test: Antagonist potency was determined using morphine in mu-opioid receptor by icv administration in mouse after 24 hr; ED50 ratio; assay type: functional, organism-based; method in brief: as §3
Sequence of Mu-type opioid receptor (Mus musculus) (P42866 whole entry): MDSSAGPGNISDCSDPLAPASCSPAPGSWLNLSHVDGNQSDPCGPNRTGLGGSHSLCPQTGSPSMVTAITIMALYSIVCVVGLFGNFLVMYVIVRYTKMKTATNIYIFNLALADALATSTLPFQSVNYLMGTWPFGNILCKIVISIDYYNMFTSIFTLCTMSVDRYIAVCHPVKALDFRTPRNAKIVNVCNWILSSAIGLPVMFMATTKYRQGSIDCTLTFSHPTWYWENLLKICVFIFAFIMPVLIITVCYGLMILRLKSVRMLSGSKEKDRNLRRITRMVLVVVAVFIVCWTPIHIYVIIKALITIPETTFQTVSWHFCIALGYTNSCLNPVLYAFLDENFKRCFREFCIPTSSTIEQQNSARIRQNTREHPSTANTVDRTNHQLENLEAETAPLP

[9] = biological target: Delta-type opioid receptor (Mus musculus) (UniProt P32300); test: Antagonist potency was determined using DPDPE in delta1-opioid receptor by icv administration in mouse after 24 hr; ED50 ratio; assay type: functional, organism-based; method in brief: as §3

Sequence of Opioid receptors; mu & delta (Homo sapiens) (P35372 whole entry, looked up): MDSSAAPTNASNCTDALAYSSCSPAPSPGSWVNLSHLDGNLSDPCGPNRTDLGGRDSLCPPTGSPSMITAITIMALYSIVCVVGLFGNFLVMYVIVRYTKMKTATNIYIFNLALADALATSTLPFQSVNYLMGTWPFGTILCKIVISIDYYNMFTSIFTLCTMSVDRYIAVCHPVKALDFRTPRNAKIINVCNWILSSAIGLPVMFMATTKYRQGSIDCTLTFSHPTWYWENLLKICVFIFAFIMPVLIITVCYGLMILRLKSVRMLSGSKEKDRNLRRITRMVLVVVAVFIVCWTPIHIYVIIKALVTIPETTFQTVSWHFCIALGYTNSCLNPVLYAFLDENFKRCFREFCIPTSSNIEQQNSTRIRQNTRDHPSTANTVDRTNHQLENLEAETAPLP
Sequence of Opioid receptors; mu & delta (Homo sapiens) (P41143 whole entry, looked up): as the sequence (P41143 whole entry, looked up) above

| Structure (SMILES) | Selectivity ratio [1] | Ratio [2] | Selectivity ratio [3] | Ratio [4] | Ratio [5] | Ratio [6] | Ratio [7] | Ratio [8] | Ratio [9] |
| --- | --- | --- | --- | --- | --- | --- | --- | --- | --- |
| O=[N+]([O-])c1ccc(Cn2c3c(c4ccccc42)C[C@@]2(O)[C@H]4Cc5ccc(O)c6c5[C@@]2(CCN4CC2CC2)[C@H]3O6)cc1 | 38 | 0.5 | 38 | 0.4 | 38 | – | – | – | – |
| Oc1ccc2c3c1O[C@H]1c4[nH]c5ccccc5c4C[C@@]4(O)[C@@H](C2)N(CC2CC2)CC[C@]314 | 41 | 11.2 | 353 | 1.3 | 459 | – | – | – | – |
| Nc1cccc(Cn2c3c(c4ccccc42)C[C@@]2(O)[C@H]4Cc5ccc(O)c6c5[C@@]2(CCN4CC2CC2)[C@H]3O6)c1 | 111 | 1.3 | 100 | 1.5 | 148 | – | – | – | – |
| Oc1ccc2c3c1O[C@H]1c4c(c5ccccc5n4Cc4c(F)c(F)c(F)c(F)c4F)C[C@@]4(O)[C@@H](C2)N(CC2CC2)CC[C@]314 | 37 | 1.4 | 52 | 0.7 | 52 | – | – | – | – |
| Nc1ccc(Cn2c3c(c4ccccc42)C[C@@]2(O)[C@H]4Cc5ccc(O)c6c5[C@@]2(CCN4CC2CC2)[C@H]3O6)cc1 | 106 | 2.7 | 188 | 1.5 | 288 | 0.64 | 5.9 | 1.1 | – |
| O=[N+]([O-])c1cccc(Cn2c3c(c4ccccc42)C[C@@]2(O)[C@H]4Cc5ccc(O)c6c5[C@@]2(CCN4CC2CC2)[C@H]3O6)c1 | 112 | 0.9 | 112 | 0.6 | 112 | – | – | – | – |
| O=[N+]([O-])c1ccccc1Cn1c2c(c3ccccc31)C[C@@]1(O)[C@H]3Cc4ccc(O)c5c4[C@@]1(CCN3CC1CC1)[C@H]2O5 | 13 | 2.3 | 31 | 0.8 | 31 | – | – | – | – |
| Nc1ccccc1Cn1c2c(c3ccccc31)C[C@@]1(O)[C@H]3Cc4ccc(O)c5c4[C@@]1(CCN3CC1CC1)[C@H]2O5 | 120 | 1 | 120 | 0.9 | 120 | – | – | – | – |
| Oc1ccc2c3c1O[C@H]1c4c(c5ccccc5n4Cc4ccccc4)C[C@@]4(O)[C@@H](C2)N(CC2CC2)CC[C@]314 | 131 | 1.6 | 208 | 0.4 | 208 | 0.77 | 10 | 1.2 | 1.3 |
